Experimental data pooled from the literature.
Lines come from different studies, so protocols differ.
Target: Adenosine receptor A1 (ADORA1, Homo sapiens, UniProt P30542)
Sequence (P30542 1-326, as in one of the studies): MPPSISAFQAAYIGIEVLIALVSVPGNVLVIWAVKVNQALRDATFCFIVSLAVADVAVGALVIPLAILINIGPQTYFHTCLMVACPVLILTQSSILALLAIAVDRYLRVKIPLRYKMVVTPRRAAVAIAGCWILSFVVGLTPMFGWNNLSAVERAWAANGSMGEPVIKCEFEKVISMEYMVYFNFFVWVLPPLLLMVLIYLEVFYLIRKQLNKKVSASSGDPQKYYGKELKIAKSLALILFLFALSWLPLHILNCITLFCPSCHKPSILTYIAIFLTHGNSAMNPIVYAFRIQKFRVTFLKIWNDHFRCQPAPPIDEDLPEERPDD

Compound	observed	technique	tested at	inhibition [%]
COc1ccc(SC[C@@]23C[C@@H]2[C@@H](n2cnc4c(NC(C5CCCC5)C5CCCC5)nc(Cl)nc42)[C@H](O)[C@@H]3O)cc1OC	ligand displacement	radioligand	10 µM	39
CCN(CC)CCCC[C@H](NC(=O)[C@H](CC(C)C)NC(=O)[C@H](C)NC(=O)[C@H](Cc1ccccc1)NC(=O)c1ccc(C(C)(C)C)cc1)C(=O)N[C@@H](CO)C(=O)OC	ligand displacement	radioligand	10 µM	4
CCSC[C@@]12C[C@@H]1[C@@H](n1cnc3c(NC(C4CCCC4)C4CCCC4)nc(Cl)nc31)[C@H](O)[C@@H]2O	ligand displacement	radioligand	10 µM	54
C[C@H](C(=O)N[C@H]1COc2ccccc2[C@@H]1S(C)(=O)=O)c1ccc(F)cc1	cell-free assay		10 µM	1
COCc1c(-c2cc3cc(C)cc(OC)c3s2)c2c(N)ncnn2c1CN1CCNC(=O)C1	ligand displacement	radioligand	10 µM	16
CN(CCN1CCC(OC(=O)Nc2ccccc2-c2ccccc2)CC1)C(=O)c1ccc(CN2CCC(C(N)=O)CC2)cc1	ligand displacement	radioligand	1 µM	0
CC(C)N1CCC[C@H]1CNC(=O)c1cn(C2CCCC2)c(=O)c2c1c1ccccc1n2C	ligand displacement	radioligand	10 µM	-1
c1ccc(C(NCCNC(c2ccccc2)c2ccccc2)c2ccccc2)cc1	cell-free assay		10 µM	30
COc1ccc(S(=O)(=O)N2CCCCC2)cc1C	ligand displacement	radioligand	10 µM	< 30
O=C(Nc1cccnn1)N1CCN([C@@H]2CCOc3cc(C(F)(F)F)ccc32)CC1	cell-free assay		20 µM	17
CSC[C@@]12C[C@@H]1[C@@H](n1cnc3c(NC(C4CCCC4)C4CCCC4)nc(SC)nc31)[C@H](O)[C@@H]2O	ligand displacement	radioligand	10 µM	15
